High-throughput results from PubChem.
The list is not random: actives were taken first. Their share in the collection is about 2.9%.
Beta2AR agonist – human beta-2 adrenergic receptor agonism by FAP; Am2.2-beta2AR cells, FAP receptor internalization, flow cytometry; response, % (test concentration not listed); 0.43% of 340,000 active; AID 504454;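 active = response above a set limit, near 3 SD of response in nonfluorescent compounds, cut at about 42% in these data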
MEKK2mut PB1 HTS – signal of MEK5 binding to mutant human MEKK2 PB1 domain. AID 1530. bead flow cytometry, Alexa488-MEK5 binding to MEKK2 mutant. percent response, % at 10 µM. 0.35% of 290,000 active; in the data active = percent response above about 24%, passing the limit was not always enough
MEKK3 PB1 HTS – modulators (inhibitors or enhancers) of MEK5 binding to human MEKK3 PB1 domain. Q99759. bead-based flow cytometry, Alexa488-MEK5 binding to MEKK3; actives lie on both sides; 0 = blocked by unlabeled MEK5, 100 = vehicle. binding response (% of control), % at 10 µM. 1.4% of 290,000 active;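 active = binding response more than 3 SD above or below the average of its plate-row segment, actives on both sides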;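 also: Alexa488 bead fluorescence after subtracting the streptavidin-only scavenger bead signal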
Dynein cargo inh – dynein cargo transport inhibition; 3617.4 mouse cells, GR-EGFP nuclear translocation imaging; test concentration mostly 20 µM; stimulated with dexamethasone, 1 µM; hits give low values; z-score, hits read low; 0.47% of 220,000 active; AID 1381;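 active = plate z-score of nuclear minus cytoplasmic receptor signal below a set negative limit, without overly bright fluorescence or cell loss, cut at about -3.5 in these data, passing the limit was not always enough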;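 also: z-score of nuclear minus cytoplasmic ring GR-EGFP intensity difference per well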
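Also added – dexamethasone, 1.0 µM final · Buffer or medium – tet-free, stripped-serum medium · Schedule – induction 48 h, compound 1 h, agonist 30 min · Detection – formaldehyde fixation, Hoechst nuclear stain, 10x automated fluorescence imaging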
MEKK2wt PB1 HTS – raises or lowers MEK5 binding to wildtype human MEKK2 PB1 domain. bead flow cytometry, Alexa488-MEK5 binding to MEKK2 WT; actives lie on both sides. Q9Y2U5. binding response (% of control), % at 10 µM. 1.1% of 290,000 active; in the data active = binding response below about 67% or above about 130%
ATG4B inhibitor – ATG4B (human) cysteine protease inhibition. inhibition, % at 8.33 µM. 0.51% of 340,000 active. AID 504462. ATG4B cleavage of LC3-PLA2, NBD-HPC fluorescence, 1 h; in the data active = inhibition above about 40%
Target sequence (Q9Y4P1 whole entry, looked up): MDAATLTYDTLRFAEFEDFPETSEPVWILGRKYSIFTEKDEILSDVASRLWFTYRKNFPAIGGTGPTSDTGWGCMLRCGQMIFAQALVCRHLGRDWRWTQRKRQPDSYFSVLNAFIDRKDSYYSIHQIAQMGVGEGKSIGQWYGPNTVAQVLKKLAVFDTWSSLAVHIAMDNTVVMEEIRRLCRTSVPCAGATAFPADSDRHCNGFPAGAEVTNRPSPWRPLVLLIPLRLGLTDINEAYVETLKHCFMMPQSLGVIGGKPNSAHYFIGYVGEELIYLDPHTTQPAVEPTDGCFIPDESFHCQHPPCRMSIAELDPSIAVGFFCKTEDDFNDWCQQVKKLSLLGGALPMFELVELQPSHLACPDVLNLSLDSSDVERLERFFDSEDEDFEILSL
ATG4B confirm – confirmation of human ATG4B inhibitors | shares compounds with ATG4B inhibitor | ATG4B protease fluorescent substrate cleavage assay | inhibition, % at 8.33 µM | 92% of 320 active; in the data active = inhibition above about 39%
PLA2 counter – inhibits human PLA2, flagging false ATG4B inhibitors. 66% of 1,600 active. shares compounds with ATG4B inhibitor. purified PLA2, NBD-C6-HPC fluorescence, 45 min. inhibition, % at 8.33 µM. AID 588402; in the data active = inhibition above about 50%
Target sequence (P04054 whole entry, looked up): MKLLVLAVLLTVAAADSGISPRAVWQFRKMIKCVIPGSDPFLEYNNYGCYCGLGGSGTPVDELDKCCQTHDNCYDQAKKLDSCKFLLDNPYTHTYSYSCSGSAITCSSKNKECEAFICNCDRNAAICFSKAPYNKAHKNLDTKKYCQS
Active calls of the source: *; x = no result given.

SMILES	Beta2AR agonist	MEKK2mut PB1 HTS	MEKK3 PB1 HTS	Dynein cargo inh	MEKK2wt PB1 HTS	ATG4B inhibitor	PLA2 counter	others
O=C(c1ccco1)N1CCN(Cc2nnnn2CC2CCCO2)CC1 (stereo not drawn)	3	-7	100	-0.21	87	0	x
Cn1nc(-c2ccc(Cl)cc2)c2cc(C(=O)NC3CC3)sc21	-40	3	107	-1.2	105	-3	x
O=C(Nc1ccc2nc(-c3ccc(Br)o3)[nH]c2c1)c1ccco1	4	22	107	-0.47	104	2	x
CS(=O)(=O)c1nc(S(=O)(=O)c2ccc(Cl)cc2)c(N2CCCCCC2)s1	-7	0	96	x	94	14	x
CCOC(=O)c1oc2ccc(Br)cc2c1CSc1nnc(C)s1	8	3	102	-0.65	108	64*	67*
CCCc1ccc(C(C)NC(=S)NCc2ccc(F)cc2)cc1 (stereo not drawn)	0	6	107	x	112	59*	70*
CCOc1cc(/C=C2/SC(=O)N(CC(=O)N3CCc4ccccc4C3)C2=O)ccc1OCC(=O)O	-5	-1	94	-0.87	103	56*	45	ATG4B confirm=67*
CC1(C)SC(=S)N(NC(=O)Nc2cccc3ccccc23)C1N(O)C(=O)Nc1ccccc1 (stereo not drawn)	1	1	115	0.41	119	46*	58*
O=C(CSc1nc2ccccc2c(=O)n1-c1ccc(Cl)cc1)N/N=C/C=C/c1ccccc1[N+](=O)[O-]	-3	-1	121	0.12	102	54*	17	ATG4B confirm=72*
COc1cc(NC(=O)c2ccc(OCc3c(C)noc3C)c(OC)c2)cc(OC)c1	15	x	x	x	x	-1	x
c1cncc(-c2nc(NCc3cccs3)c3ccccc3n2)c1	4	-3	84	1	87	-13	x
Cc1cccc(N2CCN(C(=S)NCc3ccco3)CC2)c1C	8	-3	92	1.1	98	46*	4
O=C(Cn1cccc1C(=O)c1ccccc1)NCCC1=CCCCC1	-1	-1	103	-0.17	104	43*	42	ATG4B confirm=62*
N#CCOC(=O)[C@H](Cc1c[nH]c2ccccc12)NS(=O)(=O)c1ccc(Cl)cc1	11	-3	100	x	97	57*	67*
CSc1ccc(CN(C)C(=O)COc2ccc(C(=O)c3ccccc3)cc2)cc1	20	-2	98	x	96	3	x
NC(=O)C1Cc2ccccc2CN1C(=O)c1cccc(Oc2ccccc2)c1 (stereo not drawn)	1	-3	98	x	97	47*	94*
FC(F)(F)c1cccc(NC(=S)NNC(=S)NCc2ccccc2)c1	24	2	100	0.44	97	42*	50
CCNCc1cc(Cl)c(OCc2ccccc2)c(OCC)c1	6	1	111	-0.64	112	1	x
O=[N+]([O-])c1cc(C(F)(F)F)ccc1NCCCCNS(=O)(=O)c1ccc(Cl)cc1	-4	0	100	-0.17	120	-5	x
Cc1cccc(C)c1OCC(=O)Nc1cccc(NC(=O)c2ccco2)c1	-5	-15	85	-0.11	87	48*	49	ATG4B confirm=57*
C=CCn1c(SCC(O)Cn2c3ccccc3c3ccccc32)nnc1-c1ccco1 (stereo not drawn)	-5	-3	100	0.28	98	46*	48
CCOC(=O)C(NC(=O)c1ccccc1Cl)(Nc1sc2c(c1C(N)=O)CCC2)C(F)(F)F (stereo not drawn)	-1	8	102	-1.4	89	-10	x
O=C(NCc1ccccc1)c1ccc(NC(=O)C2CCCC2)cc1	0	x	x	x	x	-3	x
CN(Cc1ccc(C(C)(C)C)cc1)C(=O)Cc1ccc(S(=O)(=O)N2CCOCC2)s1	-2	x	x	x	x	-16	x
O=[N+]([O-])c1ccc(NC(=S)NCc2ccc(F)cc2)cc1	16	1	107	x	112	57*	68*
SMILES	Beta2AR agonist	MEKK2mut PB1 HTS	MEKK3 PB1 HTS	Dynein cargo inh	MEKK2wt PB1 HTS	ATG4B inhibitor	PLA2 counter	others
N#Cc1c(F)cccc1NCCCn1ccnc1	2	x	x	x	x	-4	x
O=C1N=C2N(CCN3CCCCC3)c3ccccc3N2/C1=C\c1ccc([N+](=O)[O-])s1	-27	x	x	x	x	-5	x
Cc1cccc(NC(=O)CSc2nnc(-c3cc(C)n(-c4ccccc4)c3C)o2)c1C	-6	x	x	2.8	x	41*	56*
O=C(Oc1c(-c2ccccc2)oc2ccccc2c1=O)c1ccccc1	-2	x	x	0.41	x	45*	64*
Cc1ccc(NC(=O)CCCc2nc3ccccc3c(=O)[nH]2)c(Cl)c1	-6	x	x	x	x	-4	x
CCCCn1c(=O)c2ccccc2c2ccccc2c1=O	12	7	99	0.27	99	64*	75*
O=C(Nc1ccccc1N1CCCC1)c1cccc(-c2cc3ccccc3oc2=O)c1	-9	0	96	-0.41	93	57*	67*
COc1ccc2c(c1)c(C(=O)N/N=C/c1ccc(Cl)cc1)c(C)n2C	-2	-2	98	0.48	95	1	x
CCN(CC)c1ccc(C(=C2C=CC(=[N+](CC)CC)C=C2)c2ccc(N(CC)CC)cc2)cc1	82*	x	x	x	x	58*	52*
COc1ccc(Cl)cc1NC(=O)CN(C)C(=O)CCNC(=O)c1ccccc1OC	-2	x	x	x	x	-8	x
O=C(O)c1ccc(-c2ccc(/C=C3\NC(=O)N(Cc4ccc(Cl)cc4)C3=O)o2)cc1Cl	16	-6	108	-0.8	97	49*	37	ATG4B confirm=60*
O=C(COC(=O)CCc1c[nH]c2ccccc12)NCc1ccccc1	1	-2	101	0.8	102	-10	x
O=C(CCN1C(=O)NC2(CCCC2)C1=O)Nc1ccc(-c2nc3ccccc3s2)cc1	40	x	x	x	x	-22	x
O=C(O)CN1C(=O)/C(=C\c2cc(Br)ccc2OCc2ccccc2Cl)SC1=S	18	4	99	x	99	50*	81*
CC1Cc2ccccc2N1S(=O)(=O)c1cccc(C(=O)N2Cc3ccccc3CC2C(N)=O)c1 (stereo not drawn)	0	x	x	x	x	68*	68*
CC(C)N(C(=O)CSc1nnc(-c2cc3ccccc3cc2O)n1Cc1ccco1)C(C)C	-11	-5	101	-1	96	-7	x
O=C(NC(=S)NCCC1=CCCCC1)c1ccc(Br)o1	-18	2	112	-0.026	106	40*	36	ATG4B confirm=62*
